# RanGTP-Imp inh: disruptors of Ran-importin-beta complex formation – biochemical, FRET, CFP-Ran, YFP-importin-beta, homogeneous, primary screen | cell-free CFP-Ran/YFP-importin-beta FRET ratio | AID 2216 | inhibition, % (concentration not given with the values) | 300,000 compounds, 1.1% hits;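 active = more than half of the replicate wells show a fall in the fluorescence ratio signal beyond about 16%, limit read from the data, passing the limit was not always enough; inconclusive = exactly half of the replicate wells pass the set limit; inactive = fewer than half of replicates pass the limit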;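 note: 0% = DMSO wells and 100% = Ran loaded with GDP instead of GTP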
# Rce1 inhib: blocks yeast Ras-converting enzyme. Q03530. yeast membranes, quenched prenylated peptide cleavage fluorescence. calls only. 290,000 compounds, 0.27% hits;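 active = fall in fluorescence gain of 50% or more versus controls, with final raw signal at or below 3038400; inconclusive = same 50% fall but final raw signal above 3038400; inactive = fall in fluorescence gain under 50%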;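 note: plate controls were neutral control wells for no effect and wells lacking membranes for full effect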
# Vif imaging: blocks HIV Vif function; HEK293T cells, Vif self-association by quenched fluorescence, imaging, 24 h; inhibition, % at 7.49 µM; 340,000 compounds, 0.35% hits; AID 602346; in the data active = inhibition above about 50%, passing the limit was not always enough; inconclusive = no clear call, values can overlap the other calls; inactive = below about 31%
# Runt-SMMHC FRET: inhibitors of human RUNX1 Runt domain binding to CBFb-SMMHC; inhibition, % at 20 µM; Cerulean-Runt/Venus-CBFb-SMMHC FRET ratio 530/480, 1 h; 220,000 compounds, 0.74% hits; Q01196+Q13951;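 active = mean inhibition across duplicate retests at 20 µM reaching about 50%, limit read from the data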;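 note: 0% = DMSO wells and 100% = wells with excess untagged CBFb-SMMHC; inhibitors lower the FRET ratio by blocking Runt binding to CBFb-SMMHC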
# Target sequence (Q01196 whole entry, looked up, the tested form may be a part): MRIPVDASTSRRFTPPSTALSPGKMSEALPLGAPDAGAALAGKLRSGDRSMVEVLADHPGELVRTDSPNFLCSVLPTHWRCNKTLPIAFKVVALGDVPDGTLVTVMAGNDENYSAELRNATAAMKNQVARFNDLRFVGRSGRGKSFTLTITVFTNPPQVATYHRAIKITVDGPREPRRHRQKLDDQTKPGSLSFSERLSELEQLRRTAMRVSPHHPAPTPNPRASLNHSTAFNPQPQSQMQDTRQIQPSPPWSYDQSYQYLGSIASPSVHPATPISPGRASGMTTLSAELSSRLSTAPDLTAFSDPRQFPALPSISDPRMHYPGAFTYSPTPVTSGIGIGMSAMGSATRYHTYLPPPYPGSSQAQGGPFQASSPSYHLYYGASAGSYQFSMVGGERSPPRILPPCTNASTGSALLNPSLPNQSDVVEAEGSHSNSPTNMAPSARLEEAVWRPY
# Target sequence (Q13951 whole entry, looked up, the tested form may be a part): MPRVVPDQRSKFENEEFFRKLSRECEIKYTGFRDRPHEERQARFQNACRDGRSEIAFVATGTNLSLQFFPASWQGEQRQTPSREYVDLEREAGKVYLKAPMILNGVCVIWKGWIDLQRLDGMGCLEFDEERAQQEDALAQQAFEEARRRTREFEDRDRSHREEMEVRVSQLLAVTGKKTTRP
# Runt-CBFb FRET: Runt domain-CBFb interaction inhibition; Cerulean-Runt/Venus-CBFb FRET ratio 530/480, 1 h; inhibition, % at 20 µM; 220,000 compounds, 0.46% hits;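 active = inhibition over about 50% at 20 µM in the single-dose screen, limit read from the data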;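 note: 0% = DMSO wells and 100% = excess unlabeled CBFb competitor control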
#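 Measured by: fluorescence energy transfer, 422 nm excitation, 530/480 nm emission; Assay system: Cerulean-Runt domain; Medium: Tris pH 7.5 buffer with BSA; Measure: loss of energy transfer signal; Controls: 5 µM unlabeled CBFb as full-inhibition high control; Incubation: protein complex preformed 1 h, compound exposure 1 h, room temperature, dark.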
# * marks the source's active call; other numbers are inactive results; i = inactive; u = inconclusive; x = no result shown; + = active, no number. Shown are actives, neighbours in structure and some others; about 1.7% of the full set was active somewhere.
SMILES,RanGTP-Imp inh,Rce1 inhib,Vif imaging,Runt-SMMHC FRET,Runt-CBFb FRET
COC(=O)c1ccc2[nH]c(C)c(CN3CCCC3)c(=O)c2c1,-3,x,x,64*,16
Cc1cc(NCCOCCO)n2c(nc3ccccc32)c1C#N,21*,i,1,x,x
CC1CC(=O)Nc2ccc([N+](=O)[O-])cc2N1C (stereo unspecified),5,i,-1,-2,1
Cc1cccc(Nc2nnc(SC/C(O)=C(\C#N)c3nc4ccccc4[nH]3)s2)c1C,26*,i,1,47,13
COc1cccc(-c2csc(N3CCN(C(=O)Nc4ccc(F)cc4)CC3)n2)c1,-2,i,-2,2,8
O=c1c2ccccc2oc2ccc(C#CC3(O)CCCCC3)cc12,1,i,-1,x,x
Nc1ccc(C(=O)Nc2cccc(NC(=O)c3ccc(N)cc3)c2)cc1,2,i,11,x,x
NC(=O)CSC1=Nc2ccccc2C2=NC(c3ccccc3)C(=O)N12 (stereo unspecified),2,+,x,1,5
Nc1ccc2c(c1)Cc1cc([N+](=O)[O-])ccc1-2,-16,i,4,-57,-20
CC1Sc2ccc(C(=O)NCc3ccccn3)cc2NC1=O (stereo unspecified),x,x,-6,x,x
CC(=Nc1cccc(O)c1)c1sc2ccccc2c1O,29*,i,9,15,8
CCOc1ccc(CN2CCN(Cc3cc4ccccc4[nH]3)CC2CCO)cc1 (stereo unspecified),21*,i,-1,-7,4
COc1cc(SC)ccc1C(=O)Nc1nccs1,u,x,-18,-2,0
Cc1cccn2c(=O)c3cc(C(=O)NC(C)c4ccccc4)c(=N)n(CCCn4ccnc4)c3nc12 (stereo unspecified),+,x,12,88*,38
CN1CCc2c(sc3c2C(=O)NC(/C=C\c2ccccc2)N3)C1 (stereo unspecified),121*,i,1,70*,118*
CC(C)C(=O)N1CCN(c2nc(-c3ccccc3)c3c(c2C#N)CCCC3)CC1,-1,+,-24,0,-3
CN(C)c1ccc(/C=C2\SC(N3CCCCC3)=NC2=O)cc1,-10,i,196*,x,x
CC1CCN(C(=O)CSc2nc3ccccc3s2)CC1,28*,i,-7,2,3
CCC1(c2ccccc2)NC(=O)N(CC(=O)Nc2ccc3c(C)cc(=O)oc3c2)C1=O (stereo unspecified),-2,+,-12,x,x
COc1ccc(/C=C2\Oc3cc(OC(=O)N4CCOCC4)ccc3C2=O)cc1,22*,i,6,-1,-18
O=c1c2ccccc2c(C=Nc2ccc(O)cc2)c(O)n1Cc1ccccc1,33*,i,-13,-79,-80
COCCNC(=O)Cn1cc(/C=C(\C#N)C(=O)NC2CCCC2)c2ccccc21,52*,i,0,x,x
COc1ccccc1-c1nnc(N)s1,-2,+,-1,2,0
COc1ccc(C(=O)/C=C2/Sc3cc4c(cc3N2C)OCO4)cc1,-2,i,7,64,-134
CC12CCC(=O)N1C(C(=O)NNC(=O)c1ccc(Br)cc1)CS2 (stereo unspecified),x,x,0,x,x
SMILES,RanGTP-Imp inh,Rce1 inhib,Vif imaging,Runt-SMMHC FRET,Runt-CBFb FRET
COc1ccc(/C(O)=C2/C(=O)C(=O)N(CCN3CCOCC3)C2c2ccccn2)cc1OC (stereo unspecified),29*,i,13,12,1
CCOC(=O)CN1NC2(CCC(C)CC2)NC1=S (stereo unspecified),0,i,2,25,48
CC(C)CCNC(=O)CO/N=C/c1ccccc1OC(F)F,5,i,-1,-3,-1
O=C/C(=C\Nc1ccc(Cl)cn1)c1nc2cc(Cl)ccc2o1,8,i,-1,-40,-19
CCN(CC)c1cc(C)c(C#N)c2nc3ccccc3n12,32*,i,0,90*,55*
CCOC(=O)C1(CC2CC2)CCN(Cc2cnc(-c3ccc(OC)cc3)nc2)CC1,4,i,5,1,-3
COc1cc(N2N=C(c3ccccc3)CC2c2ccccc2)c(C=O)cc1C=O (stereo unspecified),31*,i,9,x,x
Cc1cccc(NC(=O)CNC(=O)CSc2ncccn2)c1C,x,x,29,x,x
CC1CCN(S(=O)(=O)c2cc(C(=O)NC3(C)CCS(=O)(=O)C3)ccc2Br)CC1 (stereo unspecified),x,x,-9,x,x
CN(C)CCNC(=O)c1cc2c(s1)-c1ccccc1OC2,2,i,0,10,4
CC(C)c1nn2c(N)c(/C=C3\C=Nc4ccccc43)c(=O)nc2s1,u,i,-3,17,2
COc1cc(SSc2cc(OC)cc([N+](=O)[O-])c2N)c(N)c([N+](=O)[O-])c1,-12,i,-3,64*,41
N=c1sc2ccccc2n1-c1ccccc1,35*,i,5,14,3
COc1ccc(/C=C2\CCc3c2nc2ccccc2c3C(=O)O)cc1OC,-26,i,9,82,10
CCOc1ccc(NC(=O)CN2CCN(c3ccc(F)cc3)CC2)cc1S(=O)(=O)N1CCCC1,x,x,-4,x,x
COc1ccc(OC)c(NC(=O)C2CCN(C(=O)c3cccs3)CC2)c1,0,i,2,2,66*
CC(C)C(NC(=O)C(C)N1C(=O)c2ccccc2C1=O)c1ccccc1 (stereo unspecified),-3,i,-5,x,x
O=C(COC(=O)/C=C/c1ccccc1)NCc1ccccc1Cl,1,i,9,-2,-2
CC(=O)c1cc2c(ccc3ccccc32)oc1=O,116*,i,0,x,x
COc1cccc(-c2nc(C#N)c(N3CCN(C(=O)c4ccco4)CC3)o2)c1,-4,+,-5,x,x
Cn1c(N)c(C(=O)/C=C/c2ccccc2)c(=O)[nH]c1=O,2,i,-4,0,1
C=CCNC(=O)C(C#N)c1nc2ccccc2nc1N1CCCCCC1 (stereo unspecified),74*,i,-7,65*,35
Cc1ccc(C)c(S(=O)(=O)c2c(N)n(/N=C/c3ccco3)c3nc4ccccc4nc23)c1,4,i,16,67*,42
Cc1ccc(S(=O)(=O)NCC(=O)N2CCOCCOCCOCC2)cc1,2,i,0,x,x

# Screening data: PubChem BioAssay, several laboratories
